Measurements as given in ChEMBL document CHEMBL1773015, “2-Arylbenzothiazole, benzoxazole and benzimidazole derivatives as fluorogenic substrates for the detection of nitroreductase and aminopeptidase activity in clinically important bacteria” (Bioorg Med Chem, 2011).
Active and inactive are the calls of the source. The calls are words filed in the database; no cut-off is given here.

Tests used:
Staphylococcus aureus [1] = experiment: Binding affinity to Staphylococcus aureus NCTC 6571 nitroreductase assessed as fluorescent colonies after 24 hrs by fluorescence staining
Procedure, shortened: (§1)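 Columbia agar plates contained substrate at a final 100 mg/L, added from a 1-methyl-2-pyrrolidone solution to molten agar at 50 °C. Inoculum was a 10⁸ CFU/mL suspension in 0.85% saline, spread for single colonies, then incubated at 37 °C in air for 24 h. Colony fluorescence under UV light (365 nm) was graded as strong, moderate, weak or none, with colour noted.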

Pseudomonas aeruginosa [2] = experiment: Binding affinity to Pseudomonas aeruginosa NCTC 10662 nitroreductase assessed as fluorescent colonies after 24 hrs by fluorescence staining; procedure, shortened: as §1
[3] = system: Staphylococcus epidermidis; experiment: Binding affinity to Staphylococcus epidermidis NCTC 11047 nitroreductase assessed as fluorescent colonies after 24 hrs by fluorescence staining; procedure, shortened: as §1
Serratia marcescens [4] = experiment: Binding affinity to Serratia marcescens NCTC 10211 nitroreductase assessed as fluorescent colonies after 24 hrs by fluorescence staining; procedure, shortened: as §1
Enterococcus faecium = experiment: Binding affinity to Enterococcus faecium NCTC 7171 nitroreductase assessed as fluorescent colonies after 24 hrs by fluorescence staining
Listeria monocytogenes = experiment: Binding affinity to Listeria monocytogenes NCTC 11994 nitroreductase assessed as fluorescent colonies after 24 hrs by fluorescence staining; procedure, shortened: as §1
Morganella morganii [5] = experiment: Binding affinity to Morganella morganii WS 462403 nitroreductase assessed as fluorescent colonies after 24 hrs by fluorescence staining; procedure, shortened: as §1
Streptococcus pyogenes = experiment: Binding affinity to Streptococcus pyogenes NCTC 8306 nitroreductase assessed as fluorescent colonies after 24 hrs by fluorescence staining; procedure, shortened: as §1
Staphylococcus aureus [6] = experiment: Binding affinity to Staphylococcus aureus (MRSA) NCTC 11939 nitroreductase assessed as fluorescent colonies after 24 hrs by fluorescence staining; procedure, shortened: as §1
Enterobacter cloacae [7] = experiment: Binding affinity to Enterobacter cloacae NCTC 11936 nitroreductase assessed as fluorescent colonies after 24 hrs by fluorescence staining; procedure, shortened: as §1
Enterococcus faecalis = experiment: Binding affinity to Enterococcus faecalis NCTC 775 nitroreductase assessed as fluorescent colonies after 24 hrs by fluorescence staining; procedure, shortened: as §1
Providencia rettgeri [8] = experiment: Binding affinity to Providencia rettgeri NCTC 7475 nitroreductase assessed as fluorescent colonies after 24 hrs by fluorescence staining; procedure, shortened: as §1
Escherichia coli [9] = experiment: Binding affinity to Escherichia coli NCTC 10418 nitroreductase assessed as fluorescent colonies after 24 hrs by fluorescence staining; procedure, shortened: as §1
Escherichia coli [10] = experiment: Binding affinity to Escherichia coli NCTC 10418 aminopeptidase assessed as fluorescent colonies after 24 hrs by fluorescence staining
Procedure, shortened: (§2)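 Substrate in 1-methyl-2-pyrrolidone was mixed into molten Columbia agar at 50 °C (final 100 mg/L). NCTC strains were subcultured on Columbia agar and suspended in 0.85% saline to 10⁸ CFU/mL by densitometer. Plates were spread for single colonies and incubated at 37 °C in air for 24 h. Colonies were viewed under UV light (365 nm) and fluorescence intensity and colour scored visually; growth was also scored.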

Providencia rettgeri [11] = experiment: Binding affinity to Providencia rettgeri NCTC 7475 aminopeptidase assessed as fluorescent colonies after 24 hrs by fluorescence staining; procedure, shortened: as §2
Serratia marcescens [12] = experiment: Binding affinity to Serratia marcescens NCTC 10211 aminopeptidase assessed as fluorescent colonies after 24 hrs by fluorescence staining; procedure, shortened: as §2
Pseudomonas aeruginosa [13] = experiment: Binding affinity to Pseudomonas aeruginosa NCTC 10662 aminopeptidase assessed as fluorescent colonies after 24 hrs by fluorescence staining; procedure, shortened: as §2
Morganella morganii [14] = experiment: Binding affinity to Morganella morganii WS 462403 aminopeptidase assessed as fluorescent colonies after 24 hrs by fluorescence staining; procedure, shortened: as §2
Enterobacter cloacae [15] = experiment: Binding affinity to Enterobacter cloacae NCTC 11936 aminopeptidase assessed as fluorescent colonies after 24 hrs by fluorescence staining; procedure, shortened: as §2

SMILES	Activity (Staphylococcus aureus [1])	Activity (Pseudomonas aeruginosa [2])	Activity [3]	Activity (Serratia marcescens [4])	Activity (Enterococcus faecium)	Activity (Listeria monocytogenes)	Activity (Morganella morganii [5])	Activity (Streptococcus pyogenes)	Activity (Staphylococcus aureus [6])	Activity (Enterobacter cloacae [7])	Activity (Enterococcus faecalis)	Activity (Providencia rettgeri [8])	Activity (Escherichia coli [9])	Activity (Escherichia coli [10])	Activity (Providencia rettgeri [11])	Activity (Serratia marcescens [12])	Activity (Pseudomonas aeruginosa [13])	Activity (Morganella morganii [14])	Activity (Enterobacter cloacae [15])
Cn1c(-c2ccccc2[N+](=O)[O-])nc2ccccc21	inactive	inactive	inactive	inactive	inactive	inactive	Active	inactive	inactive	inactive	inactive	inactive	inactive						
O=[N+]([O-])c1ccc(F)cc1-c1nc2ccccc2o1	Active	inactive	inactive	Active	inactive	inactive	Active	inactive	Active	Active	inactive	Active	Active						
O=[N+]([O-])c1ccc(F)cc1-c1nc2ccccc2s1	Active	inactive	inactive	Active	inactive	inactive	Active	inactive	Active	Active	inactive	Active	Active						
Cn1c(-c2cc(Cl)ccc2[N+](=O)[O-])nc2ccccc21	Active	Active	inactive	Active	inactive	inactive	Active	inactive	Active	Active	inactive	Active	Active						
C[C@H](N)C(=O)Nc1ccccc1-c1nc2ccccc2o1														Active	Active	Active	Active	Active	Active
O=[N+]([O-])c1ccccc1-c1nc2ccccc2o1	Active	Active	Active	Active	inactive	inactive	Active	inactive	Active	Active	inactive	Active	Active						
NCCC(=O)Nc1ccccc1-c1nc2ccccc2o1														Active	Active	Active	Active	Active	Active
O=[N+]([O-])c1ccccc1-c1nc2ccccc2s1	Active	inactive	Active	Active	inactive	inactive	Active	inactive	Active	Active	inactive	Active	Active						
NCCC(=O)Nc1ccccc1-c1nc2ccccc2s1														Active	inactive	Active	Active	Active	inactive
COc1cc(-c2nc3ccccc3o2)c([N+](=O)[O-])cc1OC	Active	inactive	inactive	Active	inactive	inactive	Active	inactive	Active	Active	inactive	Active	Active						
O=[N+]([O-])c1ccc(Cl)cc1-c1nc2ccccc2o1	Active	Active	inactive	Active	inactive	inactive	Active	inactive	Active	Active	inactive	Active	Active						
O=[N+]([O-])c1ccc(Cl)cc1-c1nc2ccccc2s1	Active	Active	inactive	Active	inactive	inactive	Active	inactive	Active	Active	inactive	Active	Active						
COc1cc(-c2nc3ccccc3s2)c([N+](=O)[O-])cc1OC	Active	Active	Active	Active	inactive	inactive	Active	inactive	Active	Active	inactive	Active	Active						
C[C@H](N)C(=O)Nc1ccccc1-c1nc2ccccc2s1														Active	Active	Active	Active	Active	Active
